Calls of active or inactive are those of the source. No cut-off for these calls is given here.
How the values were obtained:
[1] = molecular target: T1, Neuropeptide FF receptor 2 (Homo sapiens, UniProt Q9Y5X5); assay: Agonist activity at NPFFR2 expressed in HEK293T cells co-expressing Gqi5 assessed as increase of intracellular calcium mobilization after 1 hr; type: functional, cell-based; details: HEK-293T
[2] = molecular target: T2, Galanin receptor type 1 (Homo sapiens) (UniProt P47211); assay: Displacement of [125I]-Tyr9-galanin from GalR1 at 10 uM after 1 hr
T2 sequence (whole entry): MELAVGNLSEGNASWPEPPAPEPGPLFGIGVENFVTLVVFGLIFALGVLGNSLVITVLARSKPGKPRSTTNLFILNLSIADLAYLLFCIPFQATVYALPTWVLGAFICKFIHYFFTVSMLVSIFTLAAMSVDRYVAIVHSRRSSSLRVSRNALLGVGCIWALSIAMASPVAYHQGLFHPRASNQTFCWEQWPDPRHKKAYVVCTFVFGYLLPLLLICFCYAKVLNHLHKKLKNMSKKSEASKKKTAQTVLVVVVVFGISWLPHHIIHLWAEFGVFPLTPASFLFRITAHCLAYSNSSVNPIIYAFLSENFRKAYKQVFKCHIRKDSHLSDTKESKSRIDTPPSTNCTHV
Outline: (§1)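 Single-point radioligand binding inhibition on receptor membrane preparations, test peptide at 10 μM. Radioligands are [125I]Tyr9-galanin for GALR1–3, [125I]-prolactin-releasing peptide-20 for PrRPR, and (d-[125I]Tyr1, MePhe3)-NPFF for NPFFR1 and NPFFR2. Read-out is % inhibition of specific binding, mean of duplicate analyses.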

Rattus norvegicus [3] = organism: Rattus norvegicus; assay: Increase of GnRH release in Wistar-imamichi rat median eminence at 1 uM after 30 mins by double-antibody radioimmunoassay; type: functional
Outline: (§2)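 Rat median eminence incubated in vitro with peptide. Released GnRH quantified by double-antibody radioimmunoassay with [125I]-labeled GnRH; mean ± SEM of triplicate or more experiments.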

[4] = molecular target: T3, Neuropeptide FF receptor 1 (Homo sapiens, UniProt Q9GZQ6); assay: Agonist activity at NPFFR1 expressed in HEK293T cells co-expressing Gqi5 assessed as increase of intracellular calcium mobilization after 1 hr; type: functional, cell-based; details: HEK-293T
[5] = molecular target: T4, Galanin receptor type 2 (Homo sapiens) (UniProt O43603); assay: Displacement of [125I]-Tyr9-galanin from GalR2 at 10 uM after 1 hr; outline: as §1
T4 sequence (whole entry): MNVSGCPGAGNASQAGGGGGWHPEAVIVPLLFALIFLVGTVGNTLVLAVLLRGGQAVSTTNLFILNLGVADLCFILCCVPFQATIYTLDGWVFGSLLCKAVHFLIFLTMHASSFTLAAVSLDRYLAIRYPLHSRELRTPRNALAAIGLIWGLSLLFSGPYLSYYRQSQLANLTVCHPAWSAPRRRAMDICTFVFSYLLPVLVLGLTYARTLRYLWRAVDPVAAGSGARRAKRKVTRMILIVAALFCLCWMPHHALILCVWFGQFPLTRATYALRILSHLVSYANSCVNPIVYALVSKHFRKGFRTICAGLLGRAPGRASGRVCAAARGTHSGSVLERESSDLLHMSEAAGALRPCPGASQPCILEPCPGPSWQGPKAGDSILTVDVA

[6] = molecular target: T5, Prolactin-releasing peptide receptor (Homo sapiens) (UniProt P49683); assay: Displacement of [125I]-prolactin releasing peptide-20 from PrRPR at 10 uM after 30 mins; outline: as §1
T5 sequence (whole entry): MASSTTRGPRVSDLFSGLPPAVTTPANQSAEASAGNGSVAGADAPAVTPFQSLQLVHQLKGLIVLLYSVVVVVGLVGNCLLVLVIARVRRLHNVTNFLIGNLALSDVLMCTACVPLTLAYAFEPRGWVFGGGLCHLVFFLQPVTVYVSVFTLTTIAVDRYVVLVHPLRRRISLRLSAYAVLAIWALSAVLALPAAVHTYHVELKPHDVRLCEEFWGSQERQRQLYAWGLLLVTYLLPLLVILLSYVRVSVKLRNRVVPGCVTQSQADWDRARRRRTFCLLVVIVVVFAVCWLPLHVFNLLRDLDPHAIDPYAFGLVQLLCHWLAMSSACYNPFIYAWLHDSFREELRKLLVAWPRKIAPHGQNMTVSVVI

[7] = molecular target: T1, Neuropeptide FF receptor 2; assay: Displacement of (D-[125I]Tyr1, MePhe3)-NPFF from NPFFR2 at 10 uM after 2 hrs; outline: as §1
[8] = molecular target: T6, Galanin receptor type 3 (Homo sapiens) (UniProt O60755); assay: Displacement of [125I]-Tyr9-galanin from GalR3 at 10 uM after 1 hr; outline: as §1
T6 sequence (whole entry): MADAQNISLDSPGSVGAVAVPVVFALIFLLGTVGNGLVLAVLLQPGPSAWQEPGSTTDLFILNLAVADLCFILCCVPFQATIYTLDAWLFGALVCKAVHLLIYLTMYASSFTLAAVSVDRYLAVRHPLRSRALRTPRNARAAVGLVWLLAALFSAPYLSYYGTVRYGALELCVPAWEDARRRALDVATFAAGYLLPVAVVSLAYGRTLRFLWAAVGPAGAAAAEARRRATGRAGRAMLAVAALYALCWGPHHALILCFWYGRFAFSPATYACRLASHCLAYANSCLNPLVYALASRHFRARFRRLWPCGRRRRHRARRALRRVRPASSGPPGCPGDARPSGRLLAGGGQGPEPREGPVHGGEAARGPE

[9] = molecular target: T3, Neuropeptide FF receptor 1; assay: Agonist activity at NPFFR1 expressed in HEK293T cells co-expressing Gqi5 assessed as increase of intracellular calcium mobilization at 0.24 uM after 1 hr; type: functional, cell-based; details: HEK-293T
[10] = molecular target: T1, Neuropeptide FF receptor 2; assay: Agonist activity at NPFFR2 expressed in CHO cells assessed as inhibition of forskolin-induced cAMP accumulation at up to 100 uM after 30 mins
[11] = molecular target: T3, Neuropeptide FF receptor 1; assay: Displacement of (D-[125I]Tyr1, MePhe3)-NPFF from NPFFR1 at 10 uM after 2 hrs; outline: as §1
[12] = molecular target: T3, Neuropeptide FF receptor 1; assay: Agonist activity at NPFFR1 expressed in CHO cells assessed as inhibition of forskolin-induced cAMP accumulation at up to 100 uM after 30 mins
Rattus norvegicus [13] = assay: Increase of luteinizing hormone level in Wistar-imamichi rat plasma at 0.25 nmol, administered intracerebroventricularly in preoptic area after 3 hrs measured every 6 mins by double-antibody radioimmunoassay; type: functional, organism-based
Outline: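 Male rats given 0.25 nmol peptide into the preoptic area. Blood sampled every 6 min over 3 h; plasma LH expressed as area under the curve. Mean ± SEM of five or more experiments.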

KiSS-1 receptor [14] = molecular target: T7, KiSS-1 receptor (Homo sapiens, UniProt Q969F8); assay: Displacement of [125I]kisspeptin-15 from GPR54
[15] = molecular target: T3, Neuropeptide FF receptor 1; assay: Displacement of (D-[125I]Tyr1, MePhe3)-NPFF from NPFFR1 after 2 hrs
Outline: (§3)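 Dose–response inhibition of (d-[125I]Tyr1, MePhe3)-NPFF binding to NPFFR1 or NPFFR2. IC50 is the concentration giving 50% inhibition of radioligand binding, taken from dose–response curves built from triplicate data points.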

[16] = molecular target: T1, Neuropeptide FF receptor 2; assay: Displacement of (D-[125I]Tyr1, MePhe3)-NPFF from NPFFR2 after 2 hrs; outline: as §3
Rattus norvegicus [17] = organism: Rattus norvegicus; assay: Increase of GnRH release in Wistar-imamichi rat median eminence at 0.1 uM after 30 mins by double-antibody radioimmunoassay; type: functional; outline: as §2
KiSS-1 receptor [18] = molecular target: T7, KiSS-1 receptor; assay: Agonist activity at GPR54 expressed in CHO cells assessed as increase of intracellular calcium mobilization at 10 uM after 1 hr; type: functional, cell-based

T7 sequence (Q969F8 whole entry): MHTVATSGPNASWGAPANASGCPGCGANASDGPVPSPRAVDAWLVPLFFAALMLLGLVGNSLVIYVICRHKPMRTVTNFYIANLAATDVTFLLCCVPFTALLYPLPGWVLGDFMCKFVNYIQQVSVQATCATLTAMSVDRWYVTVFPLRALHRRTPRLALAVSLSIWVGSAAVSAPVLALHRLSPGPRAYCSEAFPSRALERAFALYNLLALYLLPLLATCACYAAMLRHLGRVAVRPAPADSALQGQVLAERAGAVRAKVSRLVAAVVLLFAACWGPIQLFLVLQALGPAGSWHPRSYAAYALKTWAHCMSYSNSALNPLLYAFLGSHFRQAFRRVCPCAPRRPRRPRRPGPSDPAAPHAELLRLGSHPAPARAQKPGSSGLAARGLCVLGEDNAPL
T3 sequence (Q9GZQ6 whole entry): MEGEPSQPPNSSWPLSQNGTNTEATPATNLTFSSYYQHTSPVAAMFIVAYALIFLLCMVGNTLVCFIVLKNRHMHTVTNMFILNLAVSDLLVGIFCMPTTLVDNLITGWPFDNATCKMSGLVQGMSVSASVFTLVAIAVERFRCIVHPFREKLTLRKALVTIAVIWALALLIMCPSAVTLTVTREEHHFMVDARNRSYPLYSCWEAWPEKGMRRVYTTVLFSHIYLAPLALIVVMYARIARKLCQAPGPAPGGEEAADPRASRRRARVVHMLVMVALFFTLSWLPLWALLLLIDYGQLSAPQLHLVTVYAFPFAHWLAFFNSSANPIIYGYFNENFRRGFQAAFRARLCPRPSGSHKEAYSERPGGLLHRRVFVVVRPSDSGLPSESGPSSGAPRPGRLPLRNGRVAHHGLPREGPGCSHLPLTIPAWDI
T1 sequence (Q9Y5X5 whole entry): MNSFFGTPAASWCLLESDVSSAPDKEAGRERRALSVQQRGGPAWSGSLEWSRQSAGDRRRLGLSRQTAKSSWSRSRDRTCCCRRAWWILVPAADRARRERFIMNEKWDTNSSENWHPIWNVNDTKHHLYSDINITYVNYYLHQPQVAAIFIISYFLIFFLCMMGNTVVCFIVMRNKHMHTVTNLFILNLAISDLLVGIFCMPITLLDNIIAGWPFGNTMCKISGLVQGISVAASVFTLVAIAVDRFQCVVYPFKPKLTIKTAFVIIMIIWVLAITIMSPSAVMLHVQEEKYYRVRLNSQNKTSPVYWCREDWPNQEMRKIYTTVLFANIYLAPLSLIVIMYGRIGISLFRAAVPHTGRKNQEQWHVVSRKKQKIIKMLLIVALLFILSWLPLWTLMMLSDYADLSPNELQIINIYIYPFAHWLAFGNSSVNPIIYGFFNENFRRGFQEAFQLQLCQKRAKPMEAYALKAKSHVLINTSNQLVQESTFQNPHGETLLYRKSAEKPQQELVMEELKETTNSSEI

Compound	Activity [9]	inhibition [10]	inhibition [12]	IC50 (KiSS-1 receptor [14])	IC50 [15]	IC50 [16]	Activity (Rattus norvegicus [13])	further results
CC(C)C[C@H](/C=C/CNC(=O)[C@H](Cc1ccccc1)NC(=O)c1ccc(F)cc1)C(=O)N[C@@H](CCCN=C(N)N)C(=O)N[C@@H](Cc1c[nH]c2ccccc12)C(N)=O					640 nM	2400 nM		
CC(C)C[C@H](NC(=O)CNC(=O)[C@H](Cc1ccccc1)NC(=O)[C@H](CO)NC(=O)[C@H](CC(N)=O)NC(=O)[C@H](Cc1c[nH]c2ccccc12)NC(=O)[C@H](CC(N)=O)NC(=O)[C@@H](N)Cc1ccc(O)cc1)C(=O)N[C@@H](CCCNC(=N)N)C(=O)N[C@@H](Cc1ccccc1)C(N)=O [KISSPEPTIN-10]	86%	Active	Active		4.7 nM	76 nM	Active	Activity (Rattus norvegicus [17]): Active
N=C(N)NCCC[C@H](NC(=O)C12CC3CC(CC(C3)C1)C2)C(=O)N[C@@H](Cc1ccccc1)C(N)=O								Activity (KiSS-1 receptor [18]): inactive
CC(C)C[C@H](NC(=O)CNC(=O)[C@H](Cc1ccccc1)NC(=O)c1ccc(F)cc1)C(=O)N[C@@H](CCCN=C(N)N)C(=O)N[C@@H](Cc1c[nH]c2ccccc12)C(N)=O					160 nM	1800 nM		

More lines, main results first:

Activity [9]	inhibition [10]	inhibition [12]	IC50 (KiSS-1 receptor [14])	IC50 [15]	IC50 [16]	Compound	Activity (Rattus norvegicus [13])	further results
52%	Active	Active				CC(C)C[C@H](/C=C/CNC(=O)[C@H](Cc1ccccc1)NC(=O)c1ccc(F)cc1)C(=O)N[C@@H](CCCNC(=N)N)C(=O)N[C@@H](Cc1c[nH]c2ccccc12)C(N)=O	Active	Activity [1]: Dose-dependent effect; Activity [2]: inactive; Activity (Rattus norvegicus [3]): Active; Activity [4]: Dose-dependent effect; Activity [5]: inactive; Activity [6]: 16.1%; Activity [7]: 95.7%; Activity [8]: inactive; Activity [11]: 88.3%
			830 nM			NC(=O)[C@H](Cc1ccccc1)NC(=O)[C@H](CCCN=C(N)N)NC(=O)C12CC3CC(CC(C3)C1)C2		
			16000 nM			CN(C)c1cccc2c(S(=O)(=O)N3CCC[C@H]3C(=O)N[C@@H](CCC(N)=O)C(=O)N[C@@H](CCCNC(=N)N)C(=O)N[C@@H](Cc3ccccc3)C(N)=O)cccc12		Activity (KiSS-1 receptor [18]): inactive
49%	Active	Active				CC(C)C[C@H](NC(=O)CNC(=O)[C@H](Cc1ccccc1)NC(=O)c1ccc(F)cc1)C(=O)N[C@@H](CCCNC(=N)N)C(=O)N[C@@H](Cc1c[nH]c2ccccc12)C(N)=O	Active	Activity [1]: Dose-dependent effect; Activity [2]: inactive; Activity (Rattus norvegicus [3]): Active; Activity [4]: Dose-dependent effect; Activity [5]: inactive; Activity [6]: 21.1%; Activity [7]: 90.7%; Activity [8]: inactive; Activity [11]: 99.4%
			> 30000 nM	1.9 nM	0.79 nM	H-SLAAPQRF-OH		
